Calls of active or inactive are those of the source. No cut-off for these calls is given here.
Tests used:
[1] = target: T1, 5-hydroxytryptamine receptor 2C (Homo sapiens) (UniProt P28335); assay: Agonist activity at 5HT2C receptor (unknown origin) expressed in HEK293 cells co-expressing NFAT-RE at 10 uM after 6 to 12 hrs by Bright-Glo luciferase reporter gene assay; type: cell-based
T1 sequence (whole entry): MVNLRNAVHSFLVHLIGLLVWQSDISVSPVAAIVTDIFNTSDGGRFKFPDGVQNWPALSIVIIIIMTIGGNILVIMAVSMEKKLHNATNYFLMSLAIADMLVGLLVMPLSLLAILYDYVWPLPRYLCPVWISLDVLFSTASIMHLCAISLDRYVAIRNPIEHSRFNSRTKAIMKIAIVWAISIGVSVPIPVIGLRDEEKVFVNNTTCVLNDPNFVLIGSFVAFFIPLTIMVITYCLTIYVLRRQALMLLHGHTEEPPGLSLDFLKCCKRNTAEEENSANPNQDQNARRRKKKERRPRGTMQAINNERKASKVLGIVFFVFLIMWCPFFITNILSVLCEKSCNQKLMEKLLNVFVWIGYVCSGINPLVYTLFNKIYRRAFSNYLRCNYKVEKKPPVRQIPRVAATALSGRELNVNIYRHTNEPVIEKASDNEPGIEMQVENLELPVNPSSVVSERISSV
Procedure, shortened: (§1)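 Primary screen at 5-HT2C in transiently co-transfected HEK293T (receptor plus NFAT-RE luciferase plasmids, 50,000 cells/well). Compounds tested in triplicate at a final 10 µM in HEPES-buffered HBSS pH 7.4 and incubated 6-12 h. Luminescence read within 5 min of Bright-Glo (1 mg/ml final). Signal normalized to the 5-HT maximal response.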

[2] = target: T1, 5-hydroxytryptamine receptor 2C (Homo sapiens); assay: Positive allosteric modulation of 5HT2C receptor (unknown origin) expressed in HEK293 cells co-expressing NFAT-RE assessed as increase in serotonin-induced reponse at 10 uM after 6 to 12 hrs by Bright-Glo luciferase reporter gene assay relative to serotonin; type: cell-based
Procedure, shortened: (§2)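 Transiently co-transfected HEK293T cells expressing 5-HT2A, 5-HT2B or 5-HT2C with NFAT-RE luciferase, 50,000 cells/well. Test compound added first at 10 µM, 1 µM or 100 nM, in triplicate. A 5-HT concentration-response (10 µM to 0.01 nM) followed, then 6-12 h incubation. Bright-Glo luminescence was fitted by non-linear regression, with Emax normalized to 5-HT alone (100%). n=3-4.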

[3] = target: T1, 5-hydroxytryptamine receptor 2C (Homo sapiens); assay: Positive allosteric modulation of 5HT2C receptor (unknown origin) expressed in HEK293 cells co-expressing NFAT-RE assessed as increase in serotonin-induced reponse at 1 uM after 6 to 12 hrs by Bright-Glo luciferase reporter gene assay relative to serotonin; type: cell-based; procedure, shortened: as §2
[4] = target: T1, 5-hydroxytryptamine receptor 2C (Homo sapiens); assay: Positive allosteric modulation of 5HT2C receptor (unknown origin) expressed in HEK293 cells co-expressing NFAT-RE assessed as increase in serotonin-induced reponse at 100 nM after 6 to 12 hrs by Bright-Glo luciferase reporter gene assay relative to serotonin; type: cell-based; procedure, shortened: as §2
[5] = target: T1, 5-hydroxytryptamine receptor 2C (Homo sapiens); assay: Positive allosteric modulation of 5HT2C receptor (unknown origin) expressed in HEK293 cells co-expressing NFAT-RE assessed as increase in serotonin-induced intracellular calcium flux at 1 uM preincubated for 15 mins followed by serotonin stimulation and measured for 120 secs by Fluo-4NW dye based fluorescence assay relative to serotonin; type: functional, cell-based
Procedure, shortened: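 5-HT2C-transfected HEK293T cells, 50,000 cells/well, loaded with Fluo-4NW calcium dye. Compound (1 µM) preincubated 15 min. 5-HT then added at 35 µl/min and fluorescence (ex 494/em 516 nm) recorded for 120 s. Fold change was calculated against baseline from the first 5 s before ligand addition. Emax normalized to 5-HT alone.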

[6] = target: T1, 5-hydroxytryptamine receptor 2C (Homo sapiens); assay: Agonist activity at 5HT2C receptor (unknown origin) expressed in HEK293 cells co-expressing NFAT-RE at 10 uM after 6 to 12 hrs by Bright-Glo luciferase reporter gene assay relative to control; type: cell-based; procedure, shortened: as §1
[7] = target: T2, 5-hydroxytryptamine receptor 2B (Homo sapiens, UniProt P41595); assay: Negative allosteric modulation of 5HT2B receptor (unknown origin) expressed in HEK293 cells co-expressing NFAT-RE assessed as reduction in serotonin-induced reponse after 6 to 12 hrs by Bright-Glo luciferase reporter gene assay; type: cell-based; procedure, shortened: as §2
[8] = target: 5HT2A receptor (Homo sapiens, UniProt P28223); assay: Positive allosteric modulation of 5HT2A receptor (unknown origin) expressed in HEK293 cells co-expressing NFAT-RE assessed as increase in serotonin-induced reponse at 1 uM after 6 to 12 hrs by Bright-Glo luciferase reporter gene assay relative to serotonin; type: cell-based; details: HEK293 cells expressing 5HT2A receptor and NFAT-RE reporter; procedure, shortened: as §2
[9] = target: 5HT2B receptor (Homo sapiens, UniProt P41595); assay: Positive allosteric modulation of 5HT2B receptor (unknown origin) expressed in HEK293 cells co-expressing NFAT-RE assessed as increase in serotonin-induced reponse at 1 uM after 6 to 12 hrs by Bright-Glo luciferase reporter gene assay relative to serotonin; type: cell-based; details: HEK293 cells expressing 5HT2B receptor and NFAT-RE reporter; procedure, shortened: as §2
[10] = target: T3, 5-hydroxytryptamine receptor 2A (Homo sapiens, UniProt P28223); assay: Agonist activity at 5HT2A receptor (unknown origin) expressed in HEK293 cells co-expressing NFAT-RE after 6 to 12 hrs by Bright-Glo luciferase reporter gene assay; type: cell-based
Procedure, shortened: (§3)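 HEK293T cells transiently co-transfected (PEI) with 0.1 µg/well receptor plasmid (5-HT2A, 5-HT2B or 5-HT2C) plus 0.1 µg/well NFAT-RE luciferase reporter, plated 50,000 cells/well 24 h before treatment. Compounds tested in triplicate from 10 µM down to 0.01 nM in HBSS/20 mM HEPES pH 7.4, incubated 6-12 h. Luminescence read within 5 min of Bright-Glo (1 mg/ml final). RLU fitted by non-linear regression; 5-HT Emax set to 100%.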

[11] = test system: Rattus norvegicus; assay: Induction of anorexia in Sprague-Dawley rat assessed as suppression of food intake at 2 pmol, icv measured after 3 to 6 hrs; type: functional, organism-based
Procedure, shortened: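 Adult SD rats (150-200 g) on a 12 h light/dark cycle at 22 °C, cannulated in the right ventricle. Rats were fasted 4 h with free access to water, then dosed i.c.v. with 2 pmol/rat (2 µL) in aCSF vehicle; lorcaserin 2 pmol/rat served as positive control. Weighed pellets were given 10 min later, and remaining food plus spillage was weighed at 3, 6 and 24 h; n=4.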

[12] = test system: Rattus norvegicus; assay: Induction of anorexia in Sprague-Dawley rat assessed as suppression of food intake at 2 pmol, icv measured after 24 hrs; type: functional, organism-based
Procedure, shortened: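 Adult SD rats (150-200 g) on a 12 h light/dark cycle at 22 °C, with a cannula in the right ventricle (AP -0.9, ML -1.5, DV -3.5). Rats were food-deprived for 4 h with water available. Compound given i.c.v. at 2 pmol/rat in 2 µL, vehicle aCSF; lorcaserin 2 pmol as positive control. Weighed pellets were supplied 10 min later. Remaining food including spillage was weighed at 3, 6 and 24 h; n=4.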

[13] = target: T2, 5-hydroxytryptamine receptor 2B; assay: Agonist activity at 5HT2B receptor (unknown origin) expressed in HEK293 cells co-expressing NFAT-RE after 6 to 12 hrs by Bright-Glo luciferase reporter gene assay; type: cell-based; procedure, shortened: as §3
[14] = target: T1, 5-hydroxytryptamine receptor 2C (Homo sapiens); assay: Agonist activity at 5HT2C receptor (unknown origin) expressed in HEK293 cells co-expressing NFAT-RE after 6 to 12 hrs by Bright-Glo luciferase reporter gene assay; type: cell-based; procedure, shortened: as §3
[15] = target: T4, 5-hydroxytryptamine receptor 2C (Homo sapiens, UniProt P28335); assay: Positive allosteric modulation of 5HT2C receptor (unknown origin) expressed in HEK293 cells co-expressing NFAT-RE assessed as increase in serotonin-induced reponse after 6 to 12 hrs by Bright-Glo luciferase reporter gene assay; type: cell-based; procedure, shortened: as §2
T4 sequence (P28335 whole entry): T1 sequence (whole entry)

[16] = target: T3, 5-hydroxytryptamine receptor 2A; assay: Positive allosteric modulation of 5HT2A receptor (unknown origin) expressed in HEK293 cells co-expressing NFAT-RE assessed as increase in serotonin-induced reponse after 6 to 12 hrs by Bright-Glo luciferase reporter gene assay; type: cell-based; procedure, shortened: as §2
[17] = target: T2, 5-hydroxytryptamine receptor 2B; assay: Positive allosteric modulation of 5HT2B receptor (unknown origin) expressed in HEK293 cells co-expressing NFAT-RE assessed as increase in serotonin-induced reponse after 6 to 12 hrs by Bright-Glo luciferase reporter gene assay; type: cell-based; procedure, shortened: as §2

T2 sequence (P41595 whole entry): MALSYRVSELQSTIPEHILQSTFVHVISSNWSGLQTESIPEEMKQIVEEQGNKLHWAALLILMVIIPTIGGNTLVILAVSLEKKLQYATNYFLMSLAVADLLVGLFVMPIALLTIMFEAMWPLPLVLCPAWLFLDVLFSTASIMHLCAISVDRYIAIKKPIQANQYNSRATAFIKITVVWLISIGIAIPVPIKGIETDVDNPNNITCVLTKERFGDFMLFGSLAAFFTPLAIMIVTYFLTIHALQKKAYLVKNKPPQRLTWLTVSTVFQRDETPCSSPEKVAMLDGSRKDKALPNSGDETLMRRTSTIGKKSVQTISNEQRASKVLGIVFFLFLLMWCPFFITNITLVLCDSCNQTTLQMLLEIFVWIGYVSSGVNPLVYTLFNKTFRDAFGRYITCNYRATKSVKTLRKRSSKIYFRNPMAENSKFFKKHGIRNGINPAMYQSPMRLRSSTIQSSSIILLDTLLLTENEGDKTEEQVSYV
T3 sequence (P28223 whole entry): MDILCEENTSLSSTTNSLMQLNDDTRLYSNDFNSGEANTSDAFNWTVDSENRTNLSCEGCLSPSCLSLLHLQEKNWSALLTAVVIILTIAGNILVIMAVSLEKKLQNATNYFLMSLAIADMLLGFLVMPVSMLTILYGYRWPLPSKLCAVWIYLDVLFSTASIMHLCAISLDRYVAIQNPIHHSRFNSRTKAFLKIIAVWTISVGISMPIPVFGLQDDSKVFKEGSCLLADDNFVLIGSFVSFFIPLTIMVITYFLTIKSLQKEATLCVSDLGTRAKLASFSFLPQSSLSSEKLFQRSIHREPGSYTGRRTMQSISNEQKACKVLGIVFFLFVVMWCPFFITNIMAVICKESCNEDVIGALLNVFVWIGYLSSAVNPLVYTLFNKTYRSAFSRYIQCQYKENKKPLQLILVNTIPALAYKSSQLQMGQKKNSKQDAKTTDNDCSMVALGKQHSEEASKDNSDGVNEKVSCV
Sequence of 5HT2B receptor (P41595 whole entry): as the sequence (P41595 whole entry) above
Sequence of 5HT2A receptor (P28223 whole entry): as the sequence (P28223 whole entry) above

Activity [1]: inactive
Emax [2]: 149%
Emax [3]: 139 to 146%
Activity [4]: Active
Emax [5]: 124%
fold change (FC) [6]: 2
Activity [7]: Dose-dependent effect
Emax at 1 µM [8]: 99%
Emax at 1 µM [9]: 118%
Activity [10]: Not Active
Activity [13]: Not Active
Activity [14]: inactive
EC50 [15]: 0.00501 µM
EC50 [16]: 0.038 µM
EC50 [17]: 0.0117 µM
Structure (SMILES): O=C(c1ccc(N2CCN(Cc3ccccc3)CC2)cc1)C1CC1
Activity [11]: Active
Activity [12]: inactive
